Assay [1] has as its target T1, Geranylgeranyl pyrophosphate synthase (Homo sapiens) (UniProt O95749).
T1 sequence (whole entry): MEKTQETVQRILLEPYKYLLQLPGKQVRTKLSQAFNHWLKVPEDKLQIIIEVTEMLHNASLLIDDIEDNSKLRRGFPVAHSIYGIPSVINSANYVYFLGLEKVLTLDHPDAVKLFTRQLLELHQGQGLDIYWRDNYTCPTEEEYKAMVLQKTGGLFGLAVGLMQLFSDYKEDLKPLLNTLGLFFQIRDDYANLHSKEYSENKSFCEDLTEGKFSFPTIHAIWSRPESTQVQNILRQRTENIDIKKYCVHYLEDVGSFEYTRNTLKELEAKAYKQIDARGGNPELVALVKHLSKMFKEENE
The assay is described as follows: Inhibition of GGDPS in human RPMI8266 cells assessed as disruption of Rap1a geranylgeranylation after 48 hrs by immunoblot analysis. It is filed as cell-based. The procedure, abridged: (§1)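 Cells were lysed in RIPA buffer (0.15 M NaCl, 1% deoxycholate, 0.1% SDS, 1% Triton X-100, 0.05 M Tris HCl) with protease and phosphatase inhibitors. Protein was quantified by BCA, and equal amounts were run on SDS-PAGE and transferred to PVDF. Blots were probed for unmodified Rap1a, a GGTase I substrate, and detected with HRP secondary antibodies and ECL.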
For orientation: A western blot detects proteins with antibodies after separation by electrophoresis.

For assay [2], the target named is T1, Geranylgeranyl pyrophosphate synthase (Homo sapiens). The assay is described as follows: Inhibition of GGDPS in human RPMI8266 cells assessed as lambda light chain levels after 48 hrs by ELISA. It is filed as cell-based. (In general: In an ELISA, binding on a coated surface is turned into a signal by an enzyme label.)
A short description of assay [3]: Cytotoxicity against human RPMI8266 cells after 48 hrs by MTT assay. The assay is classed as functional, cell-based. To be noted: RPMI8266, 48 h. The procedure, abridged:
(§2)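 Cells were plated at 2.5 ×10^4 cells/100 μL/well and exposed to compounds for 48 hrs. MTT (5 mg/mL in PBS) was then added for 4 hrs, and the product was solubilized overnight at 37 °C in 0.01 M HCl/10% SDS. Absorbance was read at 540 nm, with untreated controls set as 100% MTT activity. Each test ran in quadruplicate across three independent experiments, and EC50 is reported as mean ± standard deviation.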
(Formazan colour is commonly taken as a measure of viable cells.)

Assay [4] is described as follows: Cytotoxicity against human MM1S cells after 48 hrs by MTT assay. It is filed as functional, cell-based. To be noted: MM1.S. The procedure, abridged:
as §2

A short description of assay [5]: Cytotoxicity against human ALMC2 cells after 48 hrs by MTT assay. It is filed as functional, cell-based. To be noted: ALMC2, 48 h. The procedure, abridged:
as §2

For assay [6], the target named is T1, Geranylgeranyl pyrophosphate synthase (Homo sapiens). The assay is described as follows: Inhibition of GGDPS in human RPMI8266 cells assessed as disruption of Rap1a geranylgeranylation at 1 uM after 48 hrs by immunoblot analysis in presence of GGDP. The assay is classed as cell-based. The procedure, abridged: as §1
Assay [7] shares this target. The assay is described as follows: Inhibition of GGDPS in human RPMI8266 cells assessed as lambda light chain levels at 1 uM after 48 hrs by ELISA in presence of GGDP. It is filed as cell-based.
The target is the same in assay [8]. The assay is described as follows: Inhibition of GGDPS in human RPMI8266 cells assessed as disruption of Rap1a geranylgeranylation at 5 uM after 48 hrs by immunoblot analysis in presence of GGDP. It is filed as cell-based. The procedure, abridged: as §1
The target is the same in assay [9]. The assay is described as follows: Inhibition of GGDPS in human RPMI8266 cells assessed as lambda light chain levels at 5 uM after 48 hrs by ELISA in presence of GGDP. The assay is classed as cell-based.
For assay [10] the target is unchanged. The assay is described as follows: Inhibition of GGDPS in human RPMI8266 cells assessed as disruption of Rap1a geranylgeranylation at 5 uM after 48 hrs by immunoblot analysis in presence of mevalonate. It is filed as cell-based. The procedure, abridged: as §1
Assay [11] shares this target. The assay is described as follows: Inhibition of GGDPS in human RPMI8266 cells assessed as lambda light chain levels at 5 uM after 48 hrs by ELISA in presence of mevalonate. The assay is classed as cell-based.
For assay [12] the target is unchanged. The assay is described as follows: Inhibition of GGDPS in human RPMI8266 cells assessed as disruption of Rap1a geranylgeranylation at low concentrations after 48 hrs by immunoblot analysis. It is filed as cell-based. The procedure, abridged: as §1
For assay [13] the target is unchanged. The assay is described as follows: Inhibition of GGDPS in human RPMI8266 cells assessed as lambda light chain levels at low concentrations after 48 hrs by ELISA. The assay is classed as cell-based.

Active and inactive are the calls of the source. The rule behind the calls is not given here. A value given as a limit tells only on which side of the number the result lay.

A word on the EC50: it is the concentration at which the effect is half-maximal. Consider `CC(C)=CCC/C(C)=C/CC(C/C=C(\C)CCC=C(C)C)(P(=O)(OCC[C@@H](C)CCC=C(C)C)OCOC(=O)C(C)(C)C)P(=O)(OCOC(=O)C(C)(C)C)OCOC(=O)C(C)(C)C` (stereo partly drawn), for which the inhibition result in assay [1] and in assay [2] was “Dose-dependent effect” each time. The EC50 in [3] is 26.7 µM; in assay [4] it was 48.2 µM; in assay [5], over 100 µM.
As to `CC(C)=CCC/C(C)=C/CC(P(=O)(OCC[C@@H](C)CCC=C(C)C)OCOC(=O)C(C)(C)C)P(=O)(OCOC(=O)C(C)(C)C)OCOC(=O)C(C)(C)C` (stereo partly drawn), the inhibition entry in assay [1] and in assay [2] was “Dose-dependent effect” each time. In addition, the EC50 amounted to 7.1 µM in assay [3], 5.7 µM in [4] and 12.6 µM in assay [5].
Take `CC(C)=CCC/C(C)=C/CC(C)(P(=O)(OCC[C@@H](C)CCC=C(C)C)OCOC(=O)C(C)(C)C)P(=O)(OCOC(=O)C(C)(C)C)OCOC(=O)C(C)(C)C` (stereo partly drawn): the inhibition entry in [1] and in [2] was “Dose-dependent effect” each time. For the same compound, the 50% effective concentration (EC50) in [3] stood at 1.6 µM; in [4], 2.7 µM; in assay [5], 5.4 µM. Also, the inhibition entry in [6] and in assay [7] was “inactive” throughout.
In the case of `CC(C)=CCC/C(C)=C/CC(CC=C(C)C)(P(=O)(OCC[C@@H](C)CCC=C(C)C)OCOC(=O)C(C)(C)C)P(=O)(OCOC(=O)C(C)(C)C)OCOC(=O)C(C)(C)C` (stereo partly drawn), the inhibition result in assay [1] and in [2] was “Dose-dependent effect” in each case. Moreover, the EC50 came out at 7.3 µM in assay [3], 25.3 µM in assay [4] and 28.2 µM in assay [5].
On to `CC[C@H](C)C(=O)O[C@H]1C[C@@H](C)C=C2C=C[C@H](C)[C@H](CC[C@@H]3C[C@@H](O)CC(=O)O3)[C@H]21`, for which the inhibition entry in assay [8], in [9], in assay [10] and in [11] was “inactive” in each case.
For `CC(C)=CCC/C(C)=C/CC(C)(P(=O)(OCC[C@H](C)CCC=C(C)C)OCOC(=O)C(C)(C)C)P(=O)(OCOC(=O)C(C)(C)C)OCOC(=O)C(C)(C)C` (stereo partly drawn), the inhibition entry in [12] and in [13] was “Active” throughout.
For the compound `C=CCC(C/C=C(\C)CCC=C(C)C)(P(=O)(OCC[C@@H](C)CCC=C(C)C)OCOC(=O)C(C)(C)C)P(=O)(OCOC(=O)C(C)(C)C)OCOC(=O)C(C)(C)C` (stereo partly drawn), the inhibition entry in assay [1] and in [2] was “Dose-dependent effect” each time. For the same compound, the EC50 is 8.4 µM in [3], 10.7 µM in assay [4] and 25.4 µM in [5].

The values above are taken from ChEMBL document CHEMBL3817777, “A new motif for inhibitors of geranylgeranyl diphosphate synthase” (Bioorg Med Chem, 2016).
